Results from ChEMBL document CHEMBL1127345, “Synthesis, binding properties, and 18F labeling of fluorocarazolol, a high-affinity beta-adrenergic receptor antagonist” (J Med Chem, 1994).

Tests used:
Mus musculus [1] = assay: The in vivo tissue distribution of mouse heart with Propranolol administration after 10 min, value was fractional dose per fractional body weight of the organ; assay type: ADME, organism-based
Outline: (§1)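 Male CF-1 mice (25–30 g) anaesthetised with 2 mg sodium pentobarbital ip; blocked group given 0.1 mL of […] propranolol iv via tail vein (200 μg, 6.6 mg/kg), tracer 30 min later. 0.1 mL of 1–2 mCi/mL [18F]-labelled enantiomer iv via tail vein; killed by cervical dislocation, organs weighed and counted against weighed standards. %ID/g × body weight/100 gives unitless uptake; five mice per point (heart, blood, lung, kidney, liver, bone); mean ± SD.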

Mus musculus [2] = assay: The in vivo tissue distribution of mouse liver with Propranolol administration after 120 min, value was fractional dose per fractional body weight of the organ; assay type: ADME, organism-based; details: 2 h
Outline: (§2)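 Male CF-1 mice (25–30 g), anesthetised with 2 mg sodium pentobarbital ip 30 min before tracer. Where blocked, propranolol iv via tail vein (0.1 mL of […]; […]) about 30 min before tracer. Tracer given by tail vein, 0.1 mL at 1–2 mCi/mL. Mice killed by cervical dislocation at set times, organs weighed and counted. %ID/g × body weight/100 gives unitless uptake. Heart, brain, blood, lung, kidney, liver and bone n=5; average ± SD.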

Mus musculus [3] = assay: The in vivo tissue distribution of mouse liver without Propranolol preadministration in 90 min, value was fractional dose per fractional body weight of the organ; details: 1.5 h
Mus musculus [4] = assay: The in vivo tissue distribution of mouse liver with Propranolol administration after 90 min, value was fractional dose per fractional body weight of the organ; assay type: ADME, organism-based; details: 1.5 h
Outline: (§3)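 Male CF-1 mice (25–30 g), given 2 mg sodium pentobarbital ip 30 min before tracer. Blocked groups received propranolol iv by tail vein, 0.1 mL of 1 mg/mL. About 30 min later, 0.1 mL of [18F]tracer (1–2 mCi/mL) was injected by tail vein. Mice were killed by cervical dislocation at set times, and organs were weighed and counted. Uptake is %ID/g × body weight/100, average ± SD; n=5 for heart, brain, blood, lung, kidney, liver and bone.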

Mus musculus [5] = assay: The in vivo tissue distribution of mouse heart with Propranolol preadministration in 10 min, value was fractional dose per fractional body weight of the organ; assay type: ADME, organism-based; outline: as §2
Mus musculus [6] = assay: The in vivo tissue distribution of mouse kidney without Propranolol preadministration in 120 min, value was fractional dose per fractional body weight of the organ; details: 2 h
Mus musculus [7] = assay: The in vivo tissue distribution of mouse blood without Propranolol preadministration in 60 min, value was fractional dose per fractional body weight of the organ; details: 1 h
Mus musculus [8] = assay: The in vivo tissue distribution of mouse liver without Propranolol preadministration in 10 min, value was fractional dose per fractional body weight of the organ
Mus musculus [9] = assay: The in vivo tissue distribution of mouse lung without Propranolol preadministration in 20 min, value was fractional dose per fractional body weight of the organ
Mus musculus [10] = assay: The in vivo tissue distribution of mouse blood with Propranolol preadministration in 10 min, value was fractional dose per fractional body weight of the organ; assay type: ADME, organism-based
Outline: (§4)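 Male CF-1 mice, 25–30 g, anesthetized with 2 mg sodium pentobarbital ip. Propranolol pretreatment was 0.1 mL of 1 mg/mL iv by tail vein. About 30 min later, 0.1 mL of 1–2 mCi/mL [18F]tracer was given by tail vein. Mice were killed by cervical dislocation at set times. Organs were weighed and counted against weighed dose standards. %ID/g × body weight/100 gave fractional dose per fractional body weight. Blood and heart n=5.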

Mus musculus [11] = assay: The in vivo tissue distribution of mouse liver with Propranolol administration after 60 min, value was fractional dose per fractional body weight of the organ; assay type: ADME, organism-based; details: 1 h; outline: as §1
Mus musculus [12] = assay: The in vivo tissue distribution of mouse kidney without Propranolol preadministration in 20 min, value was fractional dose per fractional body weight of the organ
Mus musculus [13] = assay: The in vivo tissue distribution of mouse heart without Propranolol preadministration in 20 min, value was fractional dose per fractional body weight of the organ
Mus musculus [14] = assay: The in vivo tissue distribution of mouse blood with Propranolol administration after 120 min, value was fractional dose per fractional body weight of the organ; assay type: ADME, organism-based; details: 2 h; outline: as §3
Mus musculus [15] = assay: The in vivo tissue distribution of mouse bone without Propranolol preadministration in 120 min, value was fractional dose per fractional body weight of the organ; details: 2 h
Mus musculus [16] = assay: The in vivo tissue distribution of mouse heart without Propranolol preadministration in 40 min, value was fractional dose per fractional body weight of the organ
Mus musculus [17] = assay: The in vivo tissue distribution of mouse bone with Propranolol administration after 40 min, value was fractional dose per fractional body weight of the organ; assay type: ADME, organism-based, Bone element; outline: as §2
Mus musculus [18] = assay: The in vivo tissue distribution of mouse heart with Propranolol administration after 60 min, value was fractional dose per fractional body weight of the organ; assay type: ADME, organism-based; details: 1 h; outline: as §4
Mus musculus [19] = assay: The in vivo tissue distribution of mouse kidney without Propranolol preadministration in 40 min, value was fractional dose per fractional body weight of the organ
Mus musculus [20] = assay: The in vivo tissue distribution of mouse bone with Propranolol preadministration in 60 min, value was fractional dose per fractional body weight of the organ; assay type: ADME, organism-based, Bone element; details: 1 h; outline: as §2
Mus musculus [21] = assay: The in vivo tissue distribution of mouse heart with Propranolol administration after 120 min, value was fractional dose per fractional body weight of the organ; assay type: ADME, organism-based; details: 2 h; outline: as §3
Mus musculus [22] = assay: The in vivo tissue distribution of mouse blood with Propranolol administration after 60 min, value was fractional dose per fractional body weight of the organ; assay type: ADME, organism-based; details: 1 h; outline: as §2
Mus musculus [23] = assay: The in vivo tissue distribution of mouse liver with Propranolol administration after 40 min, value was fractional dose per fractional body weight of the organ; assay type: ADME, organism-based; outline: as §3
Mus musculus [24] = assay: The in vivo tissue distribution of mouse blood without Propranolol preadministration in 40 min, value was fractional dose per fractional body weight of the organ
Mus musculus [25] = assay: The in vivo tissue distribution of mouse bone with Propranolol administration after 20 min, value was fractional dose per fractional body weight of the organ; assay type: ADME, organism-based, Bone element; outline: as §1
Mus musculus [26] = assay: The in vivo tissue distribution of mouse lung with Propranolol administration after 40 min, value was fractional dose per fractional body weight of the organ; assay type: ADME, organism-based; outline: as §1
Mus musculus [27] = assay: The in vivo tissue distribution of mouse brain without Propranolol preadministration in 20 min, value was fractional dose per fractional body weight of the organ
Mus musculus [28] = assay: The in vivo tissue distribution of mouse kidney with Propranolol administration after 180 min, value was fractional dose per fractional body weight of the organ; assay type: ADME, organism-based; details: 3 h; outline: as §2
Mus musculus [29] = assay: The in vivo tissue distribution of mouse kidney with Propranolol administration after 10 min, value was fractional dose per fractional body weight of the organ; assay type: ADME, organism-based; outline: as §3
Mus musculus [30] = assay: The in vivo tissue distribution of mouse lung with Propranolol administration after 10 min, value was fractional dose per fractional body weight of the organ; assay type: ADME, organism-based; outline: as §3
Mus musculus [31] = assay: The in vivo tissue distribution of mouse brain with Propranolol administration after 40 min, value was fractional dose per fractional body weight of the organ; assay type: ADME, organism-based; outline: as §2

| Compound | Dose/organ (Mus musculus [1]) | Dose/organ (Mus musculus [2]) | Dose/organ (Mus musculus [3]) | Dose/organ (Mus musculus [4]) | Dose/organ (Mus musculus [5]) | Dose/organ (Mus musculus [6]) | Dose/organ (Mus musculus [7]) | Dose/organ (Mus musculus [8]) | Dose/organ (Mus musculus [9]) | Dose/organ (Mus musculus [10]) | Dose/organ (Mus musculus [11]) | Dose/organ (Mus musculus [12]) | Dose/organ (Mus musculus [13]) | Dose/organ (Mus musculus [14]) | Dose/organ (Mus musculus [15]) | Dose/organ (Mus musculus [16]) | Dose/organ (Mus musculus [17]) | Dose/organ (Mus musculus [18]) | Dose/organ (Mus musculus [19]) | Dose/organ (Mus musculus [20]) | further results |
| --- | --- | --- | --- | --- | --- | --- | --- | --- | --- | --- | --- | --- | --- | --- | --- | --- | --- | --- | --- | --- | --- |
| CC(C[18F])NC[C@H](O)COc1cccc2[nH]c3ccccc3c12 (some centres not stated) | 1.06 | 0.66 | 1.09 | 1.39 | 1.1 | 0.83 | 0.6 | 3.55 | 7.46 | 0.56 | 1.17 | 2.89 | 0.91 | 0.13 | 1.08 | 0.77 | 0.64 | 0.29 | 2.01 | 0.72 | Dose/organ (Mus musculus [21]): 0.15; Dose/organ (Mus musculus [22]): 0.25; Dose/organ (Mus musculus [23]): 1.66; Dose/organ (Mus musculus [24]): 0.69; Dose/organ (Mus musculus [25]): 0.86; Dose/organ (Mus musculus [26]): 1.98; Dose/organ (Mus musculus [27]): 0.95; Dose/organ (Mus musculus [28]): 0.35; Dose/organ (Mus musculus [29]): 4.18; Dose/organ (Mus musculus [30]): 5; Dose/organ (Mus musculus [31]): 0.64 |
| CC(C[18F])NC[C@@H](O)COc1cccc2[nH]c3ccccc3c12 (some centres not stated) | 1 | 0.94 | 1.25 | 1.17 | 0.93 | 1 | 0.42 | 3.08 | 5.1 | 0.57 | 1.61 | 4.8 | 0.81 | 0.3 | 0.78 | 0.76 | 0.83 | 0.57 | 3.3 | 1.08 | Dose/organ (Mus musculus [21]): 0.27; Dose/organ (Mus musculus [22]): 0.63; Dose/organ (Mus musculus [23]): 2.11; Dose/organ (Mus musculus [24]): 0.63; Dose/organ (Mus musculus [25]): 0.77; Dose/organ (Mus musculus [26]): 2; Dose/organ (Mus musculus [27]): 0.66; Dose/organ (Mus musculus [28]): 0.33; Dose/organ (Mus musculus [29]): 5.1; Dose/organ (Mus musculus [30]): 5.23; Dose/organ (Mus musculus [31]): 0.9 |
